Laboratory results published in article PMC3528973 (Bioorganic & medicinal chemistry letters, 2011).
Values after ≈ are worked out from the molar mass of the structure shown. Like-named read-outs stand apart in the source and are kept apart here.

Columns and labels:
[1] = Stability/reactivity toward glutathione; type: physicochemical
[2] = Aqueous solubility
[3] = test system: BJeLR (expressing HRAS^G12V); assay: cells; conditions: read-out: IC50 BJeLR
[4] = test system: BJeLR (expressing HRAS^G12V); conditions: for increase in activity compared to 2a: BJeLR
[5] = test system: BJeH-LT (isogenic to BJeLR without HRAS^G12V); assay: Cell viability counterscreen in isogenic BJeH-LT cells; type: cell-based; conditions: read-out: IC50 BJeH-LT
How it was run: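 IC50 measured in BJeH-LT cells, the isogenic partner of BJeLR lacking mutant HRAS; each reported value is the mean of experiments run in triplicate.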

[6] = test system: DRD (expressing HRAS^G12V with alternative oncogenic constructs); assay: Cell viability in DRD cells; type: cell-based
[7] = test system: BJeLR (expressing HRAS^G12V); conditions: cited from earlier work

Row | Structure (SMILES) | IC50 [3] | activity in the cell assays (in words) [4] | IC50 [5] | other results
1 | COc1ccc(N(C(=O)CCl)C(C(=O)NCCc2ccccc2)c2cccs2)cc1Cl (stereo not shown) [Compound 1a] |  |  |  | GSH adduct observed ([1]; 48 hours incubation in PBS/DMSO (1/2) at room temperature, GSH 5 mM): 20%; time in which formation of the GSH adduct was observed ([1]; base (triethylamine) added): 1 h; solubility [2]: < 1 µM
2 | O=C(c1ccc([N+](=O)[O-])o1)N1CCN(C(c2ccccc2)c2ccccc2)CC1 [Compound 2m] | > 20 µg/mL | inactive |  | 
3 | COc1ccc(N(C(=O)CCl)C(C(=O)NCCc2ccccc2)c2nc(C)cs2)cc1Cl (stereo not shown) [Compound 1k] |  | inactive |  | 
4 | O=C(c1n[nH]cc1[N+](=O)[O-])N1CCN(C(c2ccccc2)c2ccccc2)CC1 [Compound 2h] | > 20 µg/mL |  | > 20 µg/mL | 
5 | Cc1onc(C(=O)N2CCN(C(c3ccc(Cl)cc3)c3ccc(Cl)cc3)CC2)c1[N+](=O)[O-] [Compound 2y] |  |  |  | selectivity for the DRD vs the BJeH cell line ([6]; DRD (HRAS^G12V) vs BJeH (non expressing HRAS^G12V)): 6 fold; increase in activity compared to the hit compound 2a ([6]; DRD cell line): 16 fold; increase in activity compared to 2a [4]: 14 fold
6 | Cc1onc(C(=O)N2CCN(Cc3ccccc3)CC2)c1[N+](=O)[O-] [Compound 2r] | > 20 µg/mL | eliminate activity | > 20 µg/mL | 
7 | Cc1onc(C(=O)N2CCN(C(c3ccncc3)c3ccncc3)CC2)c1[N+](=O)[O-] [Compound 2v] | > 20 µg/mL | inactive | > 20 µg/mL | 
8 | COc1ccccc1N1CCN(C(=O)c2noc(C)c2[N+](=O)[O-])CC1 [Compound 2q] | > 20 µg/mL | inactive | > 20 µg/mL | 
9 | Cc1ccc(C(=O)N2CCN(C(c3ccccc3)c3ccccc3)CC2)c([N+](=O)[O-])c1 [Compound 2l] | > 20 µg/mL | inactive | > 20 µg/mL | 
10 | Cc1onc(C(=O)N2CCN(C(c3ccc(F)cc3)c3ccc(F)cc3)CC2)c1[N+](=O)[O-] [Compound 2w] |  |  |  | increase in activity compared to 2a [4]: 5 fold
11 | COC(=O)c1ccc(C2c3[nH]c4ccccc4c3C[C@@H](C(=O)OC)N2C(=O)CCl)cc1 (stereo partly shown) [RSL3] |  |  |  | selectivity vs BJeH-LT ([7]; BJeLR vs BJeH-LT): approximately 8 fold; IC50 ([7]; read-out: IC50 in BJeLR, BJeLR): 100 nM
12 | COc1ccc(N(C(=O)CCl)C(C(=O)NCS(=O)(=O)c2ccc(C)cc2)c2cccs2)cc1Cl (stereo not shown) [Compound 1q] |  |  |  | solubility [2]: 16 µM (≈ 8.66 µg/mL)
13 | COc1ccc(N(C(=O)CCl)C(C(=O)NCn2nnc3ccccc32)c2cccs2)cc1Cl (stereo not shown) [Compound 1r] |  |  |  | aqueous solubility (in words) ([2]; compared to 1a): did not improve solubility
14 | Cc1onc(C(=O)NCc2ccc(F)cc2)c1[N+](=O)[O-] [Compound 2o] | > 20 µg/mL | inactive | > 20 µg/mL | 
15 | Cn1ncc([N+](=O)[O-])c1C(=O)N1CCN(C(c2ccccc2)c2ccccc2)CC1 [Compound 2j] | > 20 µg/mL |  | > 20 µg/mL | 
16 | Cc1onc(C(=O)N2CCOCC2)c1[N+](=O)[O-] [Compound 2n] | > 20 µg/mL | inactive | > 20 µg/mL | 
17 | Cn1cc([N+](=O)[O-])c(C(=O)N2CCN(C(c3ccccc3)c3ccccc3)CC2)n1 [Compound 2i] | > 20 µg/mL |  | > 20 µg/mL | 
18 | CCC(=O)N1CCN(C(=O)c2noc(C)c2[N+](=O)[O-])CC1 [Compound 2p] | > 20 µg/mL | inactive | > 20 µg/mL | 
19 | Cc1onc(C(=O)N2CCN(C(c3ccccn3)c3ccccn3)CC2)c1[N+](=O)[O-] [Compound 2u] | > 20 µg/mL | inactive | > 20 µg/mL | 
20 | Cc1onc(C(=O)NCCNC(c2ccccc2)c2ccccc2)c1[N+](=O)[O-] [Compound 2t] |  |  | > 20 µg/mL | 
21 | O=C(c1cc([N+](=O)[O-])ccn1)N1CCN(C(c2ccccc2)c2ccccc2)CC1 [Compound 2k] |  | weak inhibitor |  | 
